# In the library only some 2.5% were active in any assay of this set; here they are far more common.
# GSTO1 counter: counter-screen for RBBP9 inhibitors: inhibitors of human GSTO1; 300,000 tested, 1.1% active; recombinant GSTO1, activity-based probe fluorescence polarization; inhibition, % at 5.96 µM; AID 1974; P78417;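 active = inhibition above the campaign mean inhibition plus 3 SD, cut at about 35% in these data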;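 note: 0% = GSTO1-1 with DMSO and 100% = wells lacking GSTO1-1 enzyme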
# PAD4 inh: inhibitors of human PAD4; recombinant PAD4, RCA probe fluorescence polarization; inhibition, % at 6.36 µM; Q9UM07; 330,000 tested, 0.41% active;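 active = percent inhibition above a cutoff equal to the mean of all tested compounds plus 3 SD, cut at about 15% in these data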;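 note: 0% = PAD4 with RCA probe and DMSO and 100% = probe without PAD4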
# PRMT1 FP inh: inhibitors of human PRMT1. recombinant PRMT1, activity-based probe fluorescence polarization. 370,000 tested, 1.3% active. inhibition, % at 2.79 µM. Q99873;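 active = inhibition above about 21% made by adding two undisclosed values, limit read from the data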
# E coli Lon inh: inhibits E. coli Lon protease; purified E. coli Lon protease, fluorescence polarization; inhibition, % at 7.94 µM; 360,000 tested, 0.42% active; AID 602123; in the data active = inhibition above about 13%, passing the limit was not always enough;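 note: 0% = enzyme with probe and DMSO and 100% = no enzyme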
# TDP2 absorb: blocks human TDP2 phosphodiesterase activity; inhibition, % at 12.8 µM; recombinant TDP2, T5PNP hydrolysis, p-nitrophenol absorbance 415 nm; AID 720702; 370,000 tested, 0.34% active;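 active = inhibition above the mean of all tested compounds plus 3 SD, set per campaign, cut at about 25% in these data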;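 note: 0% = DMSO with enzyme and 100% = buffer with substrate but no TDP2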
#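 Test system: Human TDP2 enzyme | Reagent: 5 mM T5PNP | Compound dosing: 12.8 µM single point, 1% DMSO | Incubation: Enzyme reaction with compound for 2 h at 37 °C | Technique: p-Nitrophenol epi absorbance | Read-out: % inhibition relative to enzyme-containing and enzyme-free wells | Benchmarks: High control without enzyme, low control DMSO plus TDP2 | Replicates: Singlicate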
# * = called active by the depositor; x = not tested or not shown; + = active, no number.
SMILES,GSTO1 counter,PAD4 inh,PRMT1 FP inh,E coli Lon inh,TDP2 absorb
CCN1CCN(Cc2c(O)ccc3c2O/C(=C\C=C\c2ccccc2)C3=O)CC1,7,-6,22*,-188,1
COc1ccc(NC(=S)NNC(=O)COc2ccc(Cl)cc2Cl)cc1,3,4,24*,-2,-4
Cc1nn(CC(=O)NC2C(=O)N3C(C(=O)O)=C(CSc4nnnn4C)CSC23)cc1Br (stereo unspecified),2,-8,22*,0,-1
Cc1ccc(S(=O)(=O)OCC(=O)Nc2ccc(C(=O)O)c(O)c2)cc1,x,x,21*,27,2
O=C1/C(=C/c2cccnc2)SC(=S)N1NS(=O)(=O)c1ccccc1,11,5,23*,-5,-4
COC(=O)c1ccc2nc(-c3ccccc3)c(Cc3ccccc3)n2c1,x,x,2,x,-11
C=CCN(C)CC#Cc1ccccc1C,x,x,3,x,2
Oc1ccccc1-c1cc(-c2ccco2)[nH]n1,3,-11,23*,-6,-4
O=C(NC(Cc1ccccc1)C(=O)O)/C(=C\c1ccco1)NC(=O)c1ccccc1Br (stereo unspecified),3,0,24*,3,-11
N#Cc1c(N)sc2c1CCCCCC2,5,-4,21*,-5,-1
CN(C)C1=NCC(CSC(=N)N)S1 (stereo unspecified),5,2,25*,-13,8
COc1cc(C2C=C(c3cccs3)Nc3ncnn32)cc(OC)c1OC (stereo unspecified),x,x,x,+,x
CN1C(=O)c2cc(NC(=O)Cc3ccccc3)ccc2OC[C@H]2O[C@H](CC(=O)O)CC[C@H]21,x,x,3,x,7
COc1ccc(C(=O)/C=C(\C)Nc2ccc3c(c2)OCO3)cc1,8,-1,22*,2,-4
Cc1cc([N+](=O)[O-])cc2c1NC(=O)C2(O)N1CCCC(C)C1 (stereo unspecified),37*,0,-4,-6,18
CCN(CC)C(=O)c1sc2nc(N3CCOCC3)c3c(c2c1N)CCCC3,6,-1,24*,-3,-7
CCCCCCCCNC(=O)C1CSCCS(=O)(=O)N1Cc1ccc(OC)cc1 (stereo unspecified),x,x,-5,x,2
CCOC(=O)c1cnc2c(C(=O)OC)cccc2c1NCc1ccco1,4,1,22*,-4,-16
Oc1c(Br)cc(/C=N/n2c(-c3ccccc3)n[nH]c2=S)c(O)c1Br,x,x,x,-6,x
O=C(N[C@H]1C[C@@H]2O[C@H](CO)CC[C@@H]2O[C@@H]1CCc1ccc(-c2cccnc2)cc1)c1cccc(F)c1,x,x,1,x,6
CCN(CC)C(=O)CC[C@@H]1CC[C@]2(CCCN(C(=O)c3ccno3)C2)O1,x,x,-1,x,6
COc1cc2[nH]c(C(=O)NN)c(N)c2cc1OC,39*,8,x,x,x
CCN(CC)C(=O)CC[C@H]1CC[C@]2(CCCN(Cc3ccc(OC)cc3)C2)O1,x,x,-3,x,6
CCN(CC)CCCNC(=O)CSc1nc2cccnc2n1C,x,x,-3,x,2
COc1ccc(-[n+]2c(C)cc(/C=C3\Sc4ccccc4N3C)cc2C)cc1,2,-5,24*,-185,0
SMILES,GSTO1 counter,PAD4 inh,PRMT1 FP inh,E coli Lon inh,TDP2 absorb
O=c1[nH][nH]c(C(F)(F)F)c1C=Nc1ccccc1,7,-4,2,-1,0
COc1ccc(NC(=S)N2CCC(NC(=O)c3ccc(OC)cc3)CC2)cc1,6,-1,-4,3,5
Cc1ccc(NC(=O)CSc2nnc(-c3cc(-c4ccc(Cl)cc4)n[nH]3)n2N)cc1,x,x,-1,x,-5
Cc1c(CCO)c(=O)n(-c2ccccc2)n1S(=O)(=O)c1c(Cl)cc(Cl)cc1Cl,37*,-5,1,-1,1
CC(C)c1ncc(C(O)c2cccc3ccccc23)n1C (stereo unspecified),36*,0,-1,-2,-8
CCC1COC(c2cccn2Cc2ccc(Cl)cc2)=N1 (stereo unspecified),-3,-7,5,-5,15
CCOc1cc(/C=C2/C(=N)N3N=C(CC)SC3=NC2=O)ccc1OC(=O)c1ccco1,3,0,-1,-17,9
CC(=O)O[C@@H]1C[C@@]2(C)[C@@H](CC[C@H]2[C@@H](C)/C=C\CC(C)C)C2=C[C@@H](O)[C@@]3(O)C[C@@H](O)[C@H](O)C[C@]3(CO)[C@]21O,x,x,-2,-12,-6
CC(=O)c1ccc(NCCCN2CCC(C(O)(c3ccccc3)c3ccccc3)CC2)cc1,x,x,-2,x,2
COCCN(C(=O)c1ccc(OC2CCN(S(=O)(=O)N(C)C)CC2)cc1)C(C)C,6,0,4,-4,-5
COc1ccc(C(=O)NC(C)c2ccc(-n3ccnc3)cc2)cc1S(=O)(=O)N1CCOCC1 (stereo unspecified),x,x,2,5,-9
CCCCc1c(-c2ccccc2OC)ncn1Cc1cccc(F)c1F,x,x,-1,x,2
O=C(O)CSc1cn(Cc2ccccc2)c2ccccc12,10,5,-4,5,0
Nc1sc2c(c1C(=O)NC1CCS(=O)(=O)C1)CCCC2 (stereo unspecified),16,-8,23*,5,14
Cc1cc(O)c(C=O)c2c1C(=O)Oc1c(CO)c(O)c3c(c1O2)C(O)OC3=O (stereo unspecified),9,3,x,72*,x
O=C(CCCn1c(SCc2cc(=O)n3cc(Cl)ccc3n2)nc2ccccc2c1=O)NCC1CCCO1 (stereo unspecified),5,-2,-5,6,-1
Cc1cccc(C2Nc3cccc4cccc(c34)N2)c1,37*,-1,8,6,-8
CC(=O)c1c(C)[nH]c(C(=O)OCc2nnc(-c3ccc([N+](=O)[O-])cc3)o2)c1C,x,4,24*,0,0
CC(C)(C)OC(=O)NCCCCC1=CC2=CC(=O)C(C)(OC(=O)c3ccco3)C(=O)C2=CO1 (stereo unspecified),41*,-2,x,x,x
CC(NC(=O)Cn1ncc(Cl)c(Cl)c1=O)C12CC3CC(CC(C3)C1)C2 (stereo unspecified),37*,5,x,4,x
COC(=O)CCCC1=CC2=CC(=O)C(C)(OC(=O)c3cccs3)C(=O)C2=CN1C1CCCC1 (stereo unspecified),37*,3,3,3,22
CCN(CC)C(=S)Sc1c(-c2ccccc2)c2cc(Cl)ccc2[nH]c1=O,-2,2,24*,4,-9
CC(C)C[C@@H]1COc2cc(Br)ccc2S(=O)(=O)N1Cc1cn(Cc2ccco2)nn1,x,x,0,x,7
O=C(C=Cc1ccco1)c1ccc([N+](=O)[O-])cc1,x,x,23*,-2,1
O=C1C(C2=C(O)c3ccccc3C2=O)=Nc2ccccc21,-13,-62,21*,-4,14
COc1cc(C=Nn2c(-c3cc(-c4ccccc4)n[nH]3)n[nH]c2=S)ccc1OC(C)=O,x,x,33*,x,5
CCCC[n+]1ccn(-c2nc3ccccc3nc2[N-]S(=O)(=O)c2ccccc2)c1,13,0,-2,-1,7
C[C@@H]1CN([C@H](C)CO)C(=O)c2cc(NC(=O)Nc3ccccc3)ccc2O[C@@H](C)CCCCO[C@H]1CN(C)S(=O)(=O)c1ccc(F)cc1,x,x,2,x,7
CCCN1CCN(C(=O)c2ccc(CS(=O)c3ccc(Br)cc3)o2)CC1 (stereo unspecified),x,x,-4,-5,-8

# Screening results (PubChem BioAssay)
